Results on 12 compounds are retold here after ChEMBL document CHEMBL2150861, “Fibrate-derived N-(methylsulfonyl)amides with antagonistic properties on PPARα” (Eur J Med Chem, 2012).

SMILES strings stand for the structures. pEC50, pIC50: −log10 of the molar value. The source made the active and inactive calls. The rule behind the calls is not given here.

The target in assay [1] is T1, Peroxisome proliferator-activated receptor gamma (Homo sapiens) (UniProt P37231).
T1 sequence (whole entry): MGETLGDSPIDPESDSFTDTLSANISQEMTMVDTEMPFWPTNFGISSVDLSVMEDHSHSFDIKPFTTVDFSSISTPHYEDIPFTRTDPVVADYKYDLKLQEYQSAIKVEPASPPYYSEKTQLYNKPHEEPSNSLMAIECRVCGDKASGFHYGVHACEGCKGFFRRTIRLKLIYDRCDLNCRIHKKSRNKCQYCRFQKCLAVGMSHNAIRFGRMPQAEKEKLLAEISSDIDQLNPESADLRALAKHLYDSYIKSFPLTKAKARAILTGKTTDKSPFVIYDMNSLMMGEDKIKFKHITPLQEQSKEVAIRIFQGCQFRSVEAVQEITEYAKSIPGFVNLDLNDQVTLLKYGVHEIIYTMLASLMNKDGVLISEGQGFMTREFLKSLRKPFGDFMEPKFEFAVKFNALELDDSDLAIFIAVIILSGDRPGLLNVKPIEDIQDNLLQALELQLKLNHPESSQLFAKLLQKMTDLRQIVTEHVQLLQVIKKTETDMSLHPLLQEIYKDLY
In words: Antagonist activity at PPARgamma expressed in HEK293A cells co-expressing GAL4 after 16 to 18 hrs by luciferase reporter gene assay. Format: functional, cell-based. Particulars: HEK293-A. (In a reporter assay the amount or activity of a reporter protein is the signal.)

The target of assay [2] is T2, Peroxisome proliferator-activated receptor alpha (Homo sapiens) (UniProt Q07869).
T2 sequence (whole entry): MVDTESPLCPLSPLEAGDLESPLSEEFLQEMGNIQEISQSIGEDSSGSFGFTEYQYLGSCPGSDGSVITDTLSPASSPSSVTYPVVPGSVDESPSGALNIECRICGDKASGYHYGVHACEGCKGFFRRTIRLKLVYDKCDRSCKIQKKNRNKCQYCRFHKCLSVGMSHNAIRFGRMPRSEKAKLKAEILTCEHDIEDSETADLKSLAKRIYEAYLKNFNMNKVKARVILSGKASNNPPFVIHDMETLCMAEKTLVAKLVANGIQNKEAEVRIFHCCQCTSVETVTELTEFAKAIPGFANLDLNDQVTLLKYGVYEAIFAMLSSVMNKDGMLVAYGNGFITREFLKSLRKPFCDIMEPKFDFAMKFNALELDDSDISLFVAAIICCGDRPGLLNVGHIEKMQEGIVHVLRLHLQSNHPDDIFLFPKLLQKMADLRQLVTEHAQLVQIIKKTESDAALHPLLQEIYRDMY
Briefly: Binding affinity to PPARalpha LBD at 100 uM after 2 hrs by TR-FRET analysis. A digest of the protocol: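 After 2 h incubation, excitation at 340 nm and emission at 520 and 495 nm. The 520/495 ratio is normalized to clofibric acid as 100%.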

Assay [3] has as its target T2, Peroxisome proliferator-activated receptor alpha (Homo sapiens). Briefly: Transactivation of PPARalpha expressed in HEK293A cells co-expressing GAL4 at 1 to 150 uM after 16 to 18 hrs by luciferase reporter gene assay. The note with it: HEK293-A. In kind it is cell-based. The method, boiled down: (§1)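 HEK293A cells cultured to 70–80% confluency, moved to serum-free medium, then calcium-phosphate co-transfected with GAL4–PPARα, luciferase reporter, renilla and pGEM plasmids. Compounds added 6 h after transfection and run in agonist mode. Firefly luciferase activity measured after 16–18 h. Five concentrations from 1 to 150 µM, at least three separate experiments, EC50 ± SEM.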

The target in assay [4] is T3, Peroxisome proliferator-activated receptor alpha (Homo sapiens, UniProt Q07869).
T3 sequence (Q07869 whole entry): T2 sequence (whole entry)
In words: (§2) Antagonist activity at PPARalpha expressed in HEK293 cells co-expressing GAL4 assessed as inhibition of GW7647-induced transactivation activity after 16 to 18 hrs by luciferase reporter gene assay. In kind it is functional, cell-based. A digest of the protocol:
(§3)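 GAL4–PPARα chimera in HEK293A cells grown to 70–80% confluency over 16 h, then switched to serum-free medium. Cells co-transfected by calcium phosphate with reporter, renilla, pGEM and receptor plasmids. […] Firefly luciferase read after 16–18 h. Five concentrations, 1–150 µM, at least three separate experiments, IC50 ± SEM.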

The target in assay [5] is T3, Peroxisome proliferator-activated receptor alpha. In words: Binding affinity to PPARalpha LBD after 2 hrs by TR-FRET analysis. A digest of the protocol:
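TR-FRET competitive binding to PPARα LBD. Five concentrations, three independent experiments. After 2 h incubation, excitation at 340 nm, emission at 520 nm (fluorescein acceptor) and 495 nm (terbium donor). Ratio 520/495 used to derive IC50.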
A general note: Time-resolved FRET reads energy transfer from a long-lived donor to a nearby acceptor.

The target of assay [6] is T2, Peroxisome proliferator-activated receptor alpha (Homo sapiens). In words: Transactivation of PPARalpha expressed in HEK293A cells co-expressing GAL4 at 150 uM after 16 to 18 hrs by luciferase reporter gene assay relative to control. Format: cell-based. The note with it: HEK293-A. The method, boiled down: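 Single-concentration agonist-mode transactivation: GAL4–PPARα or GAL4–PPARγ chimera, calcium-phosphate transfected into HEK293A cells with reporter, renilla and pGEM plasmids. […] Firefly luciferase read after 16–18 h. Values are ± SEM.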

In assay [7] the target is T1, Peroxisome proliferator-activated receptor gamma (Homo sapiens). In words: Transactivation of PPARgamma expressed in HEK293A cells co-expressing GAL4 at the concentration corresponding to IC50 or EC50 on PPARalpha after 16 to 18 hrs by luciferase reporter gene assay. The note with it: HEK293-A.
Assay [8] addresses T3, Peroxisome proliferator-activated receptor alpha. Briefly: Transactivation of PPARalpha expressed in HEK293A cells co-expressing GAL4 after 16 to 18 hrs by luciferase reporter gene assay. In kind it is cell-based, HEK293-A. The method, boiled down: as §1
Assay [9] deals with T2, Peroxisome proliferator-activated receptor alpha (Homo sapiens). Briefly: Antagonist activity at PPARalpha expressed in HEK293A cells co-expressing GAL4 assessed as inhibition of GW7647-induced transactivation activity at 1 to 150 uM after 16 to 18 hrs by luciferase reporter gene assay. Particulars: HEK293-A. In kind it is functional, cell-based. A digest of the protocol: as §3

Assay [10] shares this target. The description is as §2. Format: functional, cell-based. The method, boiled down:
as §3

In the case of `CS(=O)(=O)NC(=O)C(Sc1nc2cc(Cl)ccc2s1)c1ccccc1` (stereo unspecified), the inhibition entry in [1] is “Active”. In [2], the Activity stood at 95.3%. Moreover, the result in assay [3] was inactive. Moreover, the values for the pIC50 in assay [4] and in assay [5] were 6.05 and 6.02, respectively. Further, in assay [6], the fold change (FC) stood at 0.07.
Turning to `CCOc1ccc2nc(SC(C)C(=O)NS(C)(=O)=O)sc2c1` (stereo unspecified), the result in [7] and in assay [2] was Active. Moreover, in [8], the pEC50 (usually the EC50 on a negative log10 scale, so that one unit is a factor of ten) was 5.80. Moreover, the inhibition entry in assay [9] was “inactive”. In assay [6], the fold change (FC) stood at 1.84.
As to `CC(C)(Oc1ccc(CCNC(=O)c2ccc(Cl)cc2)cc1)C(=O)NS(C)(=O)=O`, the result in assay [7] and in assay [2] was Active. In assay [3], the result was inactive. Moreover, the inhibition result in [10] was “Dose-dependent effect”. For the same compound, the negative-log IC50 (pIC50) (in general, the negative decadic logarithm of the IC50, by convention in mol/L) in [4] was 4.16. For the same compound, the fold change (FC) in assay [6] is 0.44.
As for `CC(C)(Oc1ccc(Cl)cc1)C(=O)O`, the inhibition result in assay [9] is “inactive”. In addition, the fold change (FC) in assay [6] was 1.6.
As for `CCCC(Sc1nc2cc(Cl)ccc2s1)C(=O)NS(C)(=O)=O` (stereo unspecified), in [7], the result was Active. Also, in assay [2], the Activity was determined as 80.9%. For the same compound, in assay [3], the result was inactive. Moreover, the pIC50 was 6.22 in assay [4] and 6.05 in assay [5]. Further, the fold change (FC) in assay [6] came out at 0.28.
Regarding `Cc1ccc(C)c(OCCCC(C)(C)C(=O)NS(C)(=O)=O)c1`, the result in assay [7] was Active. In [2], the Activity was 118%. In addition, the negative-log EC50 (pEC50) in [8] is 5.15. The inhibition entry in [9] is “inactive”. The fold change (FC) in assay [6] was 1.55.
Regarding `CCCCCCC(Sc1nc2cc(Cl)ccc2s1)C(=O)NS(C)(=O)=O` (stereo unspecified), the inhibition result in assay [1] is “Active”. Moreover, the result in assay [2] was Active. In addition, in [3], the result was inactive. Moreover, the pIC50 in assay [4] is 5.29. The fold change (FC) in assay [6] was determined as 0.04.
Take `CC(C)(Oc1ccc(Cl)cc1)C(=O)NS(C)(=O)=O`: in [7], the result was Active. The Activity in assay [2] was 121%. In addition, the pEC50 in [8] was 4.97. Further, in assay [9], the inhibition entry was “inactive”. Further, in [6], the fold change (FC) turned out to be 1.7.
For `CCCC(Sc1nc2ccc(OCC)cc2s1)C(=O)NS(C)(=O)=O` (stereo unspecified), the outcome in assay [7] was Active. Further, the Activity in assay [2] worked out at 137%. For the same compound, the result in assay [3] was inactive. Moreover, the figures for the negative logarithm of the IC50 (pIC50) in [4] and in assay [5] were 5.05 and 6.32, respectively. Further, in assay [6], the fold change (FC) turned out to be 0.36.
As for `CC(C)C(Sc1nc2cc(Cl)ccc2s1)C(=O)NS(C)(=O)=O` (stereo unspecified), the outcome in assay [7] and in assay [2] was Active. In addition, the result in [3] was inactive. Further, the negative logarithm of the IC50 (pIC50) in assay [4] is 4.33. For the same compound, in assay [6], the fold change (FC) came out at 0.47.
`CC(C)(Oc1ccc(C(=O)c2ccc(Cl)cc2)cc1)C(=O)NS(C)(=O)=O` showed an Activity in [2] of 128%. For the same compound, in [3], the outcome was inactive. Moreover, the inhibition entry in assay [9] is “inactive”. Also, the fold change (FC) in assay [6] worked out at 1.1.
`CCCCC(Sc1nc2cc(Cl)ccc2s1)C(=O)NS(C)(=O)=O` (stereo unspecified): in assay [2], the Activity was 117%. The result in assay [3] was inactive. Further, the inhibition entry in assay [10] is “Dose-dependent effect”. Besides, the negative-log IC50 (pIC50) in assay [4] was 6.10; in assay [5] it was 6.22. Also, the fold change (FC) in assay [6] is 0.08.
